# Test results as given in ChEMBL document CHEMBL1125330, “N-substituted pyrazino[2,3-c][1,2,6]thiadiazine 2,2-dioxides. A new class of diuretics” (J Med Chem, 1992).
# What was measured:
# Conditions in all cases: in vivo
# Rattus norvegicus [1] = assay: Mean Chlorine excretion in rats when compound administered at 5 mg/kg po and vehicle dosed at 19.74 umol/kg; type: ADME, organism-based; set-up: dose 5 mg/kg, route oral
# Outline: (§1)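 Male Sprague-Dawley rats (HC/CFY, 175-200 g), no food or water for 18 h before and during the test. Single gavage dose (2.5-160 mg/kg; vehicle 1% carboxymethyl cellulose/0.1% Tween 80, 0.5 mL/100 g bw), then distilled water 2.5 mL/100 g bw po. Individual metabolic cages, 6 h urine. K+ by flame photometry, Cl- colorimetric, as mequiv/6 h/kg bw; unpaired Student t-test vs control.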
# Rattus norvegicus [2] = assay: Mean Chlorine excretion in rats when compound administered at 0 mg/kg po and vehicle dosed at 0 umol/kg; type: ADME, organism-based; set-up: dose 0 mg/kg, route oral
# Rattus norvegicus [3] = assay: Mean Chlorine excretion in rats when compound administered at 10 mg/kg po and vehicle dosed at 39.48 umol/kg; type: ADME, organism-based; set-up: dose 10 mg/kg, route oral; outline: as §1
# Rattus norvegicus [4] = assay: Mean Chlorine excretion in rats when compound administered at 80 mg/kg po and vehicle dosed at 315.88 umol/kg; type: ADME, organism-based; set-up: dose 80 mg/kg, route oral; outline: as §1
# Rattus norvegicus [5] = assay: Mean potassium excretion in rats when compound administered at 20 mg/kg po and vehicle dosed at 78.97 umol/kg; type: ADME, organism-based; set-up: dose 20 mg/kg, route oral; outline: as §1
# Rattus norvegicus [6] = assay: Mean potassium excretion in rats when compound administered at 40 mg/kg po and vehicle dosed at 157.94 umol/kg; type: ADME, organism-based; set-up: dose 40 mg/kg, route oral
# Outline: (§2)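 Male Sprague-Dawley rats (HC/CFY, 175-200 g) fasted and water-deprived 18 h before and during the test. Dosed by gavage at 2.5-160 mg/kg in 1% carboxymethyl cellulose/0.1% Tween 80, 0.5 mL/100 g bw. Immediately hydrated with water (2.5 mL/100 g bw, po). Urine collected 6 h in metabolic cages; Na+ and K+ by flame photometry; mean mequiv/6 h/kg bw; nonpaired Student t-test.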
# Rattus norvegicus [7] = assay: Mean potassium excretion in rats when compound administered at 5 mg/kg po and vehicle dosed at 19.74 umol/kg; type: ADME, organism-based; set-up: dose 5 mg/kg, route oral; outline: as §2
# Rattus norvegicus [8] = assay: Mean potassium excretion in rats when compound administered at 80 mg/kg po and vehicle dosed at 315.88 umol/kg; type: ADME, organism-based; set-up: dose 80 mg/kg, route oral; outline: as §2
# Rattus norvegicus [9] = assay: Mean potassium excretion in rats when compound administered at 0 mg/kg po and vehicle dosed at 0 umol/kg; type: ADME, organism-based; set-up: dose 0 mg/kg, route oral; outline: as §1
# Rattus norvegicus [10] = assay: Mean potassium excretion in rats when compound administered at 10 mg/kg po and vehicle dosed at 39.48 umol/kg; type: ADME, organism-based; set-up: dose 10 mg/kg, route oral; outline: as §1
# Rattus norvegicus [11] = assay: Mean sodium excretion in rats when compound administered at 0 mg/kg po and vehicle dosed at 0 umol/kg; type: ADME, organism-based; set-up: dose 0 mg/kg, route oral; outline: as §2
# Rattus norvegicus [12] = assay: Mean sodium excretion in rats when compound administered at 10 mg/kg po and vehicle dosed at 39.48 umol/kg; type: ADME, organism-based; set-up: dose 10 mg/kg, route oral; outline: as §2
# Rattus norvegicus [13] = assay: Mean sodium excretion in rats when compound administered at 160 mg/kg po and vehicle dosed at 631.76 umol/kg; type: ADME, organism-based; set-up: dose 160 mg/kg, route oral; outline: as §2
# Rattus norvegicus [14] = assay: Mean sodium excretion in rats when compound administered at 2.5 mg/kg po and vehicle dosed at 9.87 umol/kg; type: ADME, organism-based; set-up: dose 2.5 mg/kg, route oral; outline: as §2
# Rattus norvegicus [15] = assay: Mean sodium excretion in rats when compound administered at 20 mg/kg po and vehicle dosed at 78.97 umol/kg; type: ADME, organism-based; set-up: dose 20 mg/kg, route oral; outline: as §2
# Rattus norvegicus [16] = assay: Mean sodium excretion in rats when compound administered at 40 mg/kg po and vehicle dosed at 157.94 umol/kg; type: ADME, organism-based; set-up: dose 40 mg/kg, route oral; outline: as §2
# Rattus norvegicus [17] = assay: Mean sodium excretion in rats when compound administered at 5 mg/kg po and vehicle dosed at 19.74 umol/kg; type: ADME, organism-based; set-up: dose 5 mg/kg, route oral; outline: as §2
# Rattus norvegicus [18] = assay: Mean potassium excretion in rats when compound administered at 160 mg/kg po and vehicle dosed at 631.76 umol/kg; type: ADME, organism-based; set-up: dose 160 mg/kg, route oral; outline: as §1
# Rattus norvegicus [19] = assay: Mean potassium excretion in rats when compound administered at 2.5 mg/kg po and vehicle dosed at 9.87 umol/kg; type: ADME, organism-based; set-up: dose 2.5 mg/kg, route oral; outline: as §1
# Rattus norvegicus [20] = assay: Mean Chlorine excretion in rats when compound administered at 160 mg/kg po and vehicle dosed at 631.76 umol/kg; type: ADME, organism-based; set-up: dose 160 mg/kg, route oral; outline: as §1
# Rattus norvegicus [21] = assay: Mean Chlorine excretion in rats when compound administered at 2.5 mg/kg po and vehicle dosed at 9.87 umol/kg; type: ADME, organism-based; set-up: dose 2.5 mg/kg, route oral; outline: as §1
# Rattus norvegicus [22] = assay: Mean Chlorine excretion in rats when compound administered at 40 mg/kg po and vehicle dosed at 157.94 umol/kg; type: ADME, organism-based; set-up: dose 40 mg/kg, route oral; outline: as §1
# Rattus norvegicus [23] = assay: Mean urinary output in rats when compound administered at 0 mg/kg po and vehicle dosed at 0 umol/kg; type: ADME, organism-based, Urine; set-up: dose 0 mg/kg, route oral
# Outline: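 Water-loaded male Sprague-Dawley rats (HC/CFY, 175-200 g) fasted and without water for 18 h. Oral gavage of 2.5-160 mg/kg in 1% CMC with 0.1% Tween 80, then distilled water 2.5 mL/100 g po. Urine collected 6 h in metabolic cages, mean output in mL/6 h/kg bw. Unpaired Student t-test against vehicle; dose-response by linear regression.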
compound,measurement,setting,value
Nc1nc(N)c2nc(-c3ccccc3)c(N)nc2n1,Cl-,Rattus norvegicus [1],1.55 m equiv 6hr-1 kg-1 (body weight)-1
same,Cl-,Rattus norvegicus [2],0.88 m equiv 6hr-1 kg-1 (body weight)-1
same,Cl-,Rattus norvegicus [3],1.89 m equiv 6hr-1 kg-1 (body weight)-1
same,Cl-,Rattus norvegicus [4],2.8 m equiv 6hr-1 kg-1 (body weight)-1
same,K,Rattus norvegicus [5],0.16 m equiv 6hr-1 kg-1 (body weight)-1
same,K,Rattus norvegicus [6],0.18 m equiv 6hr-1 kg-1 (body weight)-1
same,K,Rattus norvegicus [7],0.19 m equiv 6hr-1 kg-1 (body weight)-1
same,K,Rattus norvegicus [8],0.14 m equiv 6hr-1 kg-1 (body weight)-1
same,K,Rattus norvegicus [9],0.5 m equiv 6hr-1 kg-1 (body weight)-1
same,K,Rattus norvegicus [10],0.18 m equiv 6hr-1 kg-1 (body weight)-1
same,Na,Rattus norvegicus [11],0.58 m equiv 6hr-1 kg-1 (body weight)-1
same,Na,Rattus norvegicus [12],2.61 m equiv 6hr-1 kg-1 (body weight)-1
same,Na,Rattus norvegicus [13],3.32 m equiv 6hr-1 kg-1 (body weight)-1
same,Na,Rattus norvegicus [14],1.69 m equiv 6hr-1 kg-1 (body weight)-1
same,Na,Rattus norvegicus [15],2.42 m equiv 6hr-1 kg-1 (body weight)-1
same,Na,Rattus norvegicus [16],2.88 m equiv 6hr-1 kg-1 (body weight)-1
same,Na,Rattus norvegicus [17],2.28 m equiv 6hr-1 kg-1 (body weight)-1
same,K,Rattus norvegicus [18],0.21 m equiv 6hr-1 kg-1 (body weight)-1
same,K,Rattus norvegicus [19],0.32 m equiv 6hr-1 kg-1 (body weight)-1
same,Cl-,Rattus norvegicus [20],3.05 m equiv 6hr-1 kg-1 (body weight)-1
same,Cl-,Rattus norvegicus [21],1.34 m equiv 6hr-1 kg-1 (body weight)-1
same,Cl-,Rattus norvegicus [22],2.83 m equiv 6hr-1 kg-1 (body weight)-1
same,V,Rattus norvegicus [23],24.94 ml 6hr-1 (kg of body weight)-1
